According to ChEMBL document CHEMBL4354817, “4-(3-Aminoazetidin-1-yl)pyrimidin-2-amines as High-Affinity Non-imidazole Histamine H3 Receptor Agonists with in Vivo Central Nervous System Activity” (J Med Chem, 2019):
One block for each compound: values may come before it. Active and inactive are the calls of the source. No cut-off for these calls is given here.

Experiments:
[1] = target: T1, Histamine H3 receptor (Homo sapiens, UniProt Q9Y5N1); assay: Displacement of [3H]NAMH from human H3R expressed in HEK293T cells incubated for 2 hrs by microbeta scintillation counting analysis; assay type: cell-based
T1 sequence (Q9Y5N1 whole entry): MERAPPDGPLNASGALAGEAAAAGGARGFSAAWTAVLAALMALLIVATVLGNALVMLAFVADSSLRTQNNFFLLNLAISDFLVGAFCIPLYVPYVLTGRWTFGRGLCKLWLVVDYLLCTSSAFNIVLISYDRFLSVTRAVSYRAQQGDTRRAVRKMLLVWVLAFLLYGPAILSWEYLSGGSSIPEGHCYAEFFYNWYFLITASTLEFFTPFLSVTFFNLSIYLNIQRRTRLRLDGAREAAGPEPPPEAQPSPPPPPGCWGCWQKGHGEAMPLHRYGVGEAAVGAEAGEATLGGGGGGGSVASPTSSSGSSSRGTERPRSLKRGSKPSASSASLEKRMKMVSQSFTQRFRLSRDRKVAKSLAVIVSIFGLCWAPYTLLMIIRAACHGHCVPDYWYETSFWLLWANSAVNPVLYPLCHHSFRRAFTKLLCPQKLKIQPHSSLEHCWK
Procedure, shortened: (§1)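 Homogenates of HEK293T cells transiently expressing hH3R or mH3R, harvested 48 h post-transfection, incubated with 2 nM [3H]NAMH and increasing unlabeled ligand in 50 mM Tris–HCl pH 7.4, 2 h at 25 °C. Rapid filtration over 0.5% PEI-coated GF/C filters, scintillation counting. One-site fit; IC50 converted to pKi by Cheng–Prusoff; three experiments in triplicate.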

[2] = target: T1, Histamine H3 receptor; assay: Agonist activity at human H3R expressed on HEK293T cells assessed as inhibition of forskolin-induced CRE-driven luciferase activity co-incubated with forskolin for 6 hrs and measured after 30 mins by CRE-luciferase reporter gene assay; assay type: functional
Procedure, shortened: (§2)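 HEK293T cells transiently transfected (PEI method) in suspension with receptor cDNA (1000 ng), CRE-luciferase (2500 ng) and empty pcDEF3; 50.000 cells/well on poly-L-lysine, grown 24 h. Stimulated with increasing ligand concentrations plus 1 μM forskolin, 37 °C, 5% CO2, 6 h. Luciferase reagent (ATP, D-luciferin) added, luminescence read after 30 min at 37 °C. Nonlinear regression; α relative to histamine; three experiments in triplicate.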

[3] = target: T1, Histamine H3 receptor; assay: Intrinsic activity at human H3R expressed on HEK293T cells assessed as activation of forskolin-induced CRE-driven luciferase activity co-incubated with forskolin for 6 hrs and measured after 30 mins by CRE-luciferase reporter gene assay relative to histamine; assay type: functional; procedure, shortened: as §2
[4] = target: T1, Histamine H3 receptor; assay: Agonist activity at human H3R expressed on HEK293T cells by [35S]GTPgammaS binding assay; assay type: functional
Procedure, shortened: (§3)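 [35S]GTPγS accumulation measured on homogenates of HEK293T cells transiently expressing hH3R, with increasing ligand concentrations; α expressed relative to histamine. At least three experiments in triplicate.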

[5] = target: T1, Histamine H3 receptor; assay: Intrisic activity at human H3R expressed on HEK293T cells by [35S]GTPgammaS binding assay relative to histamine; assay type: functional; procedure, shortened: as §3
[6] = target: T2, Histamine H4 receptor (Homo sapiens, UniProt Q9H3N8); assay: Agonist activity at human H4R expressed on HEK293T cells assessed as inhibition of forskolin-induced CRE-driven luciferase activity co-incubated with forskolin for 6 hrs and measured after 30 mins by CRE-luciferase reporter gene assay; assay type: functional; procedure, shortened: as §2
[7] = target: T2, Histamine H4 receptor; assay: Intrinsic activity at human H4R expressed on HEK293T cells assessed as activation of forskolin-induced CRE-driven luciferase activity co-incubated with forskolin for 6 hrs and measured after 30 mins by CRE-luciferase reporter gene assay relative to histamine; assay type: functional; procedure, shortened: as §2
[8] = target: Histamine H2 receptor (Homo sapiens) (UniProt P25021); assay: Agonist activity at human H2R expressed on HEK293T cells assessed as inhibition of forskolin-induced CRE-driven luciferase activity up to 10 uM pre-incubated with forskolin for 6 hrs and measured after 30 mins by luciferase reporter gene assay; assay type: functional
Chain of Histamine H2 receptor (Homo sapiens) (P25021 whole entry): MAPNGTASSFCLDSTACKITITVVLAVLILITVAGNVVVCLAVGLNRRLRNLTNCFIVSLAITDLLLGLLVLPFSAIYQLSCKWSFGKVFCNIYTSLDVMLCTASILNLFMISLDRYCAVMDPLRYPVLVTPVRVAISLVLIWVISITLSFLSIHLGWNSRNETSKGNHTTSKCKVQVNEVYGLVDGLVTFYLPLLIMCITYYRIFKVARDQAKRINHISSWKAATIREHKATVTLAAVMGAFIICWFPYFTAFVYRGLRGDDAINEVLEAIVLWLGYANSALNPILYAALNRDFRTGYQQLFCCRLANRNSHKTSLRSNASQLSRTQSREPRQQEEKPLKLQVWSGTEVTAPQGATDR
Procedure, shortened: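 HEK293T cells transfected in suspension with H2R cDNA (2500 ng), CRE-luciferase (2500 ng) and empty pcDEF3; 50.000 cells/well, grown 24 h before ligand stimulation. Luminescence read 30 min after luciferase reagent (ATP, D-luciferin) at 37 °C. Dose–response curves fitted by nonlinear regression.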

[9] = target: Histamine H3 receptor (Mus musculus) (UniProt P58406); assay: Intrinsic activity at mouse H3R expressed on HEK293T cells assessed as activation of forskolin-induced CRE-luciferase reporter gene activity co-incubated with forskolin for 6 hrs and measured after 30 mins by luciferase reporter gene assay; assay type: functional; procedure, shortened: as §2
Chain of Histamine H3 receptor (Mus musculus) (P58406 whole entry): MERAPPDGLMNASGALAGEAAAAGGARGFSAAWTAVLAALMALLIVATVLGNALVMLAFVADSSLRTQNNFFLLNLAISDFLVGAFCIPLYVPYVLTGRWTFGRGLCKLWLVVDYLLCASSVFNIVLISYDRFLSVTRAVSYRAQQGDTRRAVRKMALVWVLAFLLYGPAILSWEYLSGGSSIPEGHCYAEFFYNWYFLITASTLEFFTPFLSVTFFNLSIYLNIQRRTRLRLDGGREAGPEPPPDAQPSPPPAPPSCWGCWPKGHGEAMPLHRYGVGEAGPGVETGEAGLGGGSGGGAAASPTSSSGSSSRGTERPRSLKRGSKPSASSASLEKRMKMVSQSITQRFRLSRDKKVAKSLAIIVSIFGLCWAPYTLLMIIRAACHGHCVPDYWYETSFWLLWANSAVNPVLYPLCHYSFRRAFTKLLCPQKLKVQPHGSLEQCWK

[10] = target: T3, Histamine H3 receptor (Mus musculus, UniProt P58406); assay: Displacement of [3H]NAMH from mouse H3R expressed in HEK293T cells incubated for 2 hrs by microbeta scintillation counting analysis; assay type: cell-based; procedure, shortened: as §1
T3 sequence (P58406 whole entry): as above

[11] = target: T4, Histamine H4 receptor (Mus musculus, UniProt Q91ZY2); assay: Displacement of [3H]histamine from mouse H4R expressed in HEK293T cells incubated for 2 hrs by microbeta scintillation counting analysis; assay type: cell-based
T4 sequence (Q91ZY2 whole entry): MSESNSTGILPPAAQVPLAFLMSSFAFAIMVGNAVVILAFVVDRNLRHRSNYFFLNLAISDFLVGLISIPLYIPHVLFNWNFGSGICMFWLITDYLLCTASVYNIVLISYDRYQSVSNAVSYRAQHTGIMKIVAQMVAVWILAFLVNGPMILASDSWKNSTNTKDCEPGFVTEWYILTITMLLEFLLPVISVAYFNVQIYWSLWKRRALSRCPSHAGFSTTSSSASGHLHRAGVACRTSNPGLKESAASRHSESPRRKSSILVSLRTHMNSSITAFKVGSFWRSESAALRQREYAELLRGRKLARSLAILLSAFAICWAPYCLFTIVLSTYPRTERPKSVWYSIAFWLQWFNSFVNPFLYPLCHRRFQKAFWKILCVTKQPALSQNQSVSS
Procedure, shortened: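 mH4R-expressing HEK293T homogenates incubated with 30 nM [3H]histamine and increasing unlabeled ligand in 50 mM Tris–HCl pH 7.4, 2 h at 25 °C. Filtered over 0.5% PEI-coated GF/C filters; bound radioactivity counted. One-site fit, Cheng–Prusoff conversion to pKi.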

[12] = target: T3, Histamine H3 receptor; assay: Agonist activity at mouse H3R expressed on HEK293T cells assessed as inhibition of forskolin-induced CRE-driven luciferase activity co-incubated with forskolin for 6 hrs and measured after 30 mins by luciferase reporter gene assay; assay type: functional; procedure, shortened: as §2
[13] = target: T4, Histamine H4 receptor; assay: Agonist activity at mouse H4R expressed on HEK293T cells assessed as inhibition of forskolin-induced CRE-driven luciferase activity co-incubated with forskolin for 6 hrs and measured after 30 mins by luciferase reporter gene assay; assay type: functional; procedure, shortened: as §2
[14] = target: T5, Histamine H4 receptor (Mus musculus) (UniProt Q91ZY2); assay: Intrinsic activity at mouse H4R expressed on HEK293T cells assessed as activation of forskolin-induced CRE-luciferase reporter gene activity co-incubated with forskolin for 6 hrs and measured after 30 mins by luciferase reporter gene assay; assay type: functional; procedure, shortened: as §2
T5 sequence (whole entry): T4 sequence (Q91ZY2 whole entry)

[15] = Half life in rat liver microsomes at 50 uM measured up to 45 mins by UPLC/MS analysis; assay type: ADME, Microsome; settings: 0.75 h
[16] = Intrinsic clearance in rat liver microsomes at 50 uM measured up to 45 mins by UPLC/MS analysis; assay type: ADME, Microsome; settings: read-out: CLH
[17] = Half life in mouse liver microsomes at 50 uM measured up to 45 mins by UPLC/MS analysis; assay type: ADME, Microsome
[18] = Intrinsic clearance in mouse liver microsomes at 50 uM measured up to 45 mins by UPLC/MS analysis; assay type: ADME, Microsome; settings: read-out: CLH
[19] = target: Cytochrome P450 3A4 (Homo sapiens, UniProt P08684); assay: Inhibition of human CYP3A4 expressed in baculovirus infected insect cells using beetle D-luciferin as substrate preincubated for 30 mins followed by NADPH addition and measured after 30 mins by CYP450-Glo assay; assay type: ADME
Chain of Cytochrome P450 3A4 (P08684 whole entry): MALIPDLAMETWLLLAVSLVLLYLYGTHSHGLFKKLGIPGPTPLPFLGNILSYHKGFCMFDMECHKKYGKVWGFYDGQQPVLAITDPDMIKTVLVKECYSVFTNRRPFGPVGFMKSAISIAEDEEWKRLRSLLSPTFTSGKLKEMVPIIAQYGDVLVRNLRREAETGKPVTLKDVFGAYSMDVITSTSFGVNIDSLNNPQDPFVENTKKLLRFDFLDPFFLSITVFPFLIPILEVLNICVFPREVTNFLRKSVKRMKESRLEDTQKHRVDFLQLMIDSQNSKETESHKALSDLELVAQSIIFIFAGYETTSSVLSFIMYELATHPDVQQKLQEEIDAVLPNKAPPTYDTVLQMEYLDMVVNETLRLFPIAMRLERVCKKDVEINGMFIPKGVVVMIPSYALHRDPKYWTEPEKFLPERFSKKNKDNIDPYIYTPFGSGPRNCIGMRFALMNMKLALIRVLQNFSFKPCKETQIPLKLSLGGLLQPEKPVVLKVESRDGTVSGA

[20] = target: Cytochrome P450 2D6 (Homo sapiens, UniProt P10635); assay: Inhibition of human CYP2D6 expressed in baculovirus infected insect cells using beetle D-luciferin as substrate preincubated for 30 mins followed by NADPH addition and measured after 30 mins by CYP450-Glo assay; assay type: ADME
Chain of Cytochrome P450 2D6 (P10635 whole entry): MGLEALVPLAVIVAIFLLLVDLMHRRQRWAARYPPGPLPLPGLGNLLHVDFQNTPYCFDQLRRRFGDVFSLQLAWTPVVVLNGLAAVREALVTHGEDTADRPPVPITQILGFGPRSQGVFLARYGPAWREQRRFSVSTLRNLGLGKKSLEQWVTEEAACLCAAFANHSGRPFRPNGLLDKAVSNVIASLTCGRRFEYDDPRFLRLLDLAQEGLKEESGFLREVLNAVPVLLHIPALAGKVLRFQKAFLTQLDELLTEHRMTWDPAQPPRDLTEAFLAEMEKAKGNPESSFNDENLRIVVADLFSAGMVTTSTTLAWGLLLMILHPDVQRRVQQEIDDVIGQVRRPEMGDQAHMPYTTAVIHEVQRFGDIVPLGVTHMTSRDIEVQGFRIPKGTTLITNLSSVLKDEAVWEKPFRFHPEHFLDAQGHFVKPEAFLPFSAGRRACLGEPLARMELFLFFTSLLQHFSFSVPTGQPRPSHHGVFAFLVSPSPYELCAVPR

[21] = target: Cytochrome P450 2C9 (Homo sapiens, UniProt P11712); assay: Inhibition of human CYP2C9 expressed in baculovirus infected insect cells using beetle D-luciferin as substrate preincubated for 30 mins followed by NADPH addition and measured after 30 mins by CYP450-Glo assay; assay type: ADME
Chain of Cytochrome P450 2C9 (P11712 whole entry): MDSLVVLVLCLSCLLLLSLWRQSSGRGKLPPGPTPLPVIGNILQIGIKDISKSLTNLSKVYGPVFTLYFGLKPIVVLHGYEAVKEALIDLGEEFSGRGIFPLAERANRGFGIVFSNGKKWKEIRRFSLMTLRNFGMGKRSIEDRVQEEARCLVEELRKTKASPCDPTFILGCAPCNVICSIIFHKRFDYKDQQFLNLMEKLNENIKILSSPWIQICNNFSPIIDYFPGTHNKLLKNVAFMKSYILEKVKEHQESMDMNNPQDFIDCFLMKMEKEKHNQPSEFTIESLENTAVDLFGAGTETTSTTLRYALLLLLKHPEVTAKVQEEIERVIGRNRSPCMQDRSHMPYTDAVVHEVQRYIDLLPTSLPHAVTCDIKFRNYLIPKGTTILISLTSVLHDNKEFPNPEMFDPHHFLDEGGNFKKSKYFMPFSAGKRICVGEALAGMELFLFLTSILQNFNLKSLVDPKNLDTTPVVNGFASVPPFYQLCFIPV

[22] = test system: Mus musculus; assay: Effect on social recognition in C57Bl6 mouse assessed as change in time spent in exploring cage at 5 mg/kg, ip administered 30 mins prior to training trial; assay type: ADME, organism-based; settings: in vivo, 0.5 h
Procedure, shortened: (§4)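 Male C57Bl6 mice, 8–9 weeks. Session 1: 10 min arena habituation with two empty wire cups. 24 h later, 10 min with juvenile (4–5 weeks) under one cup; 1 h later, 10 min test with familiar plus novel juvenile. 5 mg/kg or vehicle i.p. 30 min before second session. Blind video scoring of exploration; sociability and discrimination indices; 10–11 mice/group.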

[23] = test system: Mus musculus; assay: Effect on social recognition in C57Bl6 mouse assessed as change in behavior at 5 mg/kg, ip administered 30 mins prior to training trial; assay type: ADME, organism-based; settings: in vivo, 0.5 h; procedure, shortened: as §4
[24] = test system: Mus musculus; assay: Effect on social recognition in C57Bl6 mouse assessed as change in time spent with familiar juvenile at 5 mg/kg, ip administered 30 mins prior to training trial; assay type: ADME, organism-based; settings: in vivo, 0.5 h; procedure, shortened: as §4
[25] = test system: Mus musculus; assay: Effect on social recognition in C57Bl6 mouse assessed as change in time spent with novel juvenile at 5 mg/kg, ip administered 30 mins prior to training trial; assay type: ADME, organism-based; settings: in vivo, 0.5 h; procedure, shortened: as §4
[26] = target: T2, Histamine H4 receptor; assay: Displacement of [3H]histamine from human H4R expressed in HEK293T cells incubated for 2 hrs by microbeta scintillation counting analysis
[27] = target: T1, Histamine H3 receptor; assay: Displacement of [3H]-N-alpha-methylhistamine from human histamine H3 receptor expressed in CHO cells incubated for 40 min by liquid scintillation counting analysis; assay type: cell-based
[28] = target: T1, Histamine H3 receptor; assay: Agonist activity at recombinant human H3R expressed on cells incubated for 60 mins by [35S]GTPgammaS binding assay; assay type: functional

Ki [1]: 63.1 nM
EC50 [2]: 7.94 nM
Intrinsic activity [3]: 1.2
SMILES: CCN(CC)C1CN(c2ccnc(N)n2)C1

Ki [1]: 79.4 nM
EC50 [2]: 12.6 nM
Intrinsic activity [3]: 1
SMILES: CCNC1CN(c2cc(C)nc(N)n2)C1

Ki [1]: 50.1 nM
EC50 [2]: 25.1 nM
Intrinsic activity [3]: 0.8
SMILES: CCc1cc(N2CC(NC)C2)nc(N)n1

Ki [1]: 15.8 nM
EC50 [2]: 5.01 nM
Intrinsic activity [3]: 1.1
SMILES: Nc1nccc(N2CC(N)C2)n1

Ki [1]: 126 nM
EC50 [2]: 100 nM
Intrinsic activity [3]: 0.4
SMILES: CC(C)c1cc(N2CC(N(C)C)C2)nc(N)n1

Ki [27]: 50.1 nM
EC50 [28]: 126 nM
SMILES: CCCCC(=O)O[C@H]1C[C@@H]2C[C@H]3[C@](NC)(CN2[C@@H](C)C1)C[C@]1(C(=O)Nc2c(C(=O)[C@H]4OC4(C)C)cccc21)[C@]3(C)C=O

Ki [1]: 50.1 nM
EC50 [2]: 15.8 nM
Intrinsic activity [3]: 0.9
SMILES: Cc1cc(N2CC(N)C2)nc(N)n1

Continued, compound first:

SMILES: CCCNC1CN(c2ccnc(N)n2)C1.O.O=C(O)/C=C/C(=O)O
Ki [1]: 3.16 nM
EC50 [2]: 0.316 nM
Intrinsic activity [3]: 1.2
EC50 [4]: 3.98 nM
Intrinsic activity [5]: 0.5
EC50 [6]: 3.16 nM
Intrinsic activity [7]: 1.1
Activity [8]: inactive
Intrinsic activity [9]: 1.2
Ki [10]: 1 nM
Ki [11]: 15.8 nM
EC50 [12]: 0.1 nM
EC50 [13]: 1 nM
Intrinsic activity [14]: 1.1
t1/2 [15]: 3.98 h
CLint scaled at 50 µM [16]: 7.9 mL/min/kg
half-life at 50 µM [17]: 2.18 h
CLint scaled at 50 µM [18]: 20.7 mL/min/kg
IC50 [19]: > 25000 nM
IC50 [20]: > 25000 nM
IC50 [21]: > 25000 nM
Activity [22]: Non-Toxic
Activity [23]: Non-Toxic
Activity [24]: Non-Toxic
Activity [25]: Non-Toxic
Ki [26]: 7.94 nM

SMILES: CCc1cc(N2CC(N(C)C)C2)nc(N)n1
Ki [1]: 251 nM
EC50 [2]: 63.1 nM
Intrinsic activity [3]: 0.8

SMILES: CNC1CN(c2ccnc(N)n2)C1
Ki [1]: 6.31 nM
EC50 [2]: 1.26 nM
Intrinsic activity [3]: 1.1

SMILES: CCCCNC1CN(c2ccnc(N)n2)C1
Ki [1]: 15.8 nM
EC50 [2]: 0.794 nM
Intrinsic activity [3]: 1.2

SMILES: CC(C)NC1CN(c2ccnc(N)n2)C1
Ki [1]: 39.8 nM
EC50 [2]: 3.16 nM
Intrinsic activity [3]: 1.2
